Laboratory results as given in paper PMC6217529 (ACS Omega, 2018).
“Also recorded” adds a separate entry of the source.

What was measured:
platelets (PRP) = assay: Epinephrine-induced platelet aggregation in PRP; assay type: cell-based, human; details: agonist epinephrine
How it was run: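 Platelet-rich plasma (PRP) and platelet-poor plasma (PPP) were prepared from fresh blood of healthy human donors, and PRP was adjusted with PPP to 3.1 × 10^8 platelets/mL at 37 °C. PRP was pre-incubated with test compound (10, 20 or 30 μg) in a 0.25 mL reaction volume. Aggregation was started with 5 μM epinephrine and traced on a dual-channel optical lumi-aggregometer. Inhibition % was plotted against dose, from three independent experiments.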

mice [1] = assay: Edema inducing activity in mice foot pads; assay type: in vivo; details: up to 100 μg
mice [2] = assay: Hemorrhagic activity in mice, intradermal; assay type: in vivo; details: up to 100 μg

SMILES | ability to inhibit epinephrine-induced platelet aggregation (in words) (platelets (PRP)) | edema in experimental mice (in words) (mice [1]) | hemorrhage in experimental mice (in words) (mice [2])
Cn1c(-c2ccc(Br)s2)nc2cc(-c3nnc(-c4cc(-c5cc(F)cc(F)c5)nc5ccccc45)o3)ccc21 [8a, 2-(2-(5-Bromothiophen-2-yl)-1-methyl-1H-benzo[d]imidazol-5-yl)-5-(2-(3,5-difluorophenyl)quinolin-4-yl)-1,3,4-oxadiazole] | able to inhibit the epinephrine-induced platelet aggregation | anti-edema; also recorded: active in preventing hemorrhage and edema | anti-hemorrhagic
Cn1c(-c2ccc(Br)s2)nc2cc(-c3nnc(-c4cc(-c5ccc(Cl)cc5Cl)nc5ccccc45)o3)ccc21 [8d, 2-(2-(5-Bromothiophen-2-yl)-1-methyl-1H-benzo[d]imidazol-5-yl)-5-(2-(2,4-dichlorophenyl)quinolin-4-yl)-1,3,4-oxadiazole] | but not the 8d sample | anti-edema; also recorded: active in preventing hemorrhage and edema | anti-hemorrhagic
